The results in this text go back to ChEMBL document CHEMBL1125560, “Synthesis and physicochemical properties of sulfamate derivatives as topical antiglaucoma agents” (J Med Chem, 1992).

Bounds are passed on as bounds.

Series [1] in a line: (§1) Partition coefficient at pH 7.4 between chloroform and water as a measure of lipid solubility. Format: ADME. The following applies: read-out: pKa1. A digest of the protocol: (§2)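 Drug dissolved in 0.05 M phosphate buffer, pH 7.4, and shaken with an equal volume of chloroform to equilibrium. Aqueous drug concentration found from carbonic anhydrase inhibitory activity of aqueous samples against a standard curve. Organic concentration obtained by difference. Reported as organic/aqueous concentration ratio.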

Series [2] can be described thus: Solubility in water at pH 5.0. Format: physicochemical. A digest of the protocol: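 Not measured directly. Intrinsic solubility S0 comes from equilibrium solubility in pH 7.4 phosphate buffer (2–4 days, UV read-out). Solubility at pH 5 is then calculated as S = S0(1 + 10^(pKa1−pH) + 10^(pH−pKa2)), using the imidazole and sulfonamide pKa values.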
The nature of series [3]: Compound was evaluated for partition coefficient at pH 7.4 (CHCl3/buffer). As to conditions: octanol/water.
For series [4], the target named is Carbonic anhydrase (Bos taurus, UniProt P00921+Q95323+P18915+Q3SZX4). The experiment in a line: Bovine erythrocyte carbonic anhydrase inhibitory activity of the compound.
A short description of series [5]: Intrinsic solubility of the compound. The class given is ADME. The following applies: read-out: S. An outline of the steps:
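Compound equilibrated 2–4 days in pH 7.4 phosphate buffer in sealed rotating tubes, amount tripled if all dissolved. pH and concentration then measured: solution filtered (0.2 μm), diluted, concentration read by UV spectrum. Intrinsic solubility S0 derived from S = S0(1 + 10^(pKa1−pH) + 10^(pH−pKa2)).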

The nature of series [6]: as §1.
Series [7] deals with Oryctolagus cuniculus. The experiment in a line: Compound was evaluated for decrease in intraocular pressure (IOP) (mmHg) at 1 hour postdosing to New Zealand white rabbits with 2% solubility. Format: functional, Eye. An outline of the steps:
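New Zealand white rabbits, at least six per test, 2–10 experiments. Eyes given one drop of topical anesthetic (proparacaine) before tonometer IOP readings, taken before dosing and at 1 h intervals after. Drug at 2% in 0.5% hydroxyethylcellulose, 50 μL to one eye, vehicle to the other. Value is treated-eye minus control-eye IOP at 1 h, mean.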

A short description of series [8]: Partition coefficient of the compound at pH 7.4 between chloroform and water as a measure of lipid solubility. The following applies: read-out: pKa2. The class given is ADME. A digest of the protocol:
as §2

For orientation: IC50 means the concentration that inhibits the measured activity by half. Lower therefore signals higher potency. As for `Cc1cn(-c2cccc(OS(N)(=O)=O)c2)cn1.Cl`, the pKa in series [1] came out at 6.09; in series [6], 8.08. Besides, the solubility in series [2] worked out at 6300 µg/mL; in series [5], 470 µg/mL. This molecule came in with a Partition coefficient in series [3] of 0.73. The molecule also registered a 50% inhibitory concentration (IC50) in series [4] of 94 nM.

For the molecule `Cl.NS(=O)(=O)Oc1ccc(-n2ccnc2)cc1`, the pKa in series [1] was 5.54; in series [6], 8. Also, the solubility in series [2] stood at 1000 µg/mL; in series [5] it was 230 µg/mL. In addition, in series [7], the IOP is 1.3 mmHg. The Partition coefficient in series [3] is recorded as 0.16. The same molecule displayed an IC50 in series [4] of 120 nM.

As to `CC(=O)Nc1nnc(S(N)(=O)=O)s1.Cl`, the solubility in series [2] was < 710 µg/mL. In series [7], this molecule registered an IOP of 0 mmHg.

As for `Cl.NS(=O)(=O)OCCOc1ccc(-n2ccnc2)cc1`, the pKa in series [1] is 5.98; in series [6], 9.05. Also, the solubility came out at 7400 µg/mL in series [2] and 700 µg/mL in series [5]. This molecule also returned an IOP in series [7] of 2.5 mmHg. The molecule also gave a Partition coefficient in series [3] of 1.5. Further, the IC50 in series [4] is 23 nM.

In the case of `Cl.NS(=O)(=O)OCCCOc1ccc(-n2ccnc2)cc1`, the pKa came out at 6.09 in series [1] and 9.22 in series [8]. Moreover, the solubility in series [2] was found to be 1600 µg/mL; in series [5], 120 µg/mL. In series [7], this molecule showed an IOP of 0 mmHg. In series [3], this molecule registered a Partition coefficient of 5.5. Moreover, the concentration for half-maximal inhibition (IC50) in series [4] stood at 250 nM.

For `Cc1nccn1-c1cccc(OS(N)(=O)=O)c1.Cl`, the results for the pKa in series [1] and in series [6] were 6.47 and 7.99, respectively. Also, the solubility stood at 100000 µg/mL in series [2] and 3300 µg/mL in series [5]. Besides, in series [7], the IOP was found to be 0 mmHg. Further, the Partition coefficient in series [3] is 0.18. In addition, the IC50 in series [4] stood at 50 nM.

As for `Cl.NS(=O)(=O)Oc1cccc(-n2ccnc2)c1`, the pKa is 5.4 in series [1] and 9.05 in series [6]. In addition, the solubility amounted to 38000 µg/mL in series [2] and 11000 µg/mL in series [5]. This molecule gave an IOP in series [7] of 1.5 mmHg. In series [3], this molecule displayed a Partition coefficient of 0.28. In addition, in series [4], the IC50 was 42 nM.

For the molecule `Cc1nccn1-c1cccc(OCCOS(N)(=O)=O)c1.Cl`, the pKa in series [1] is 6.9; in series [8] it was 8.99. The solubility in series [2] is 114000 µg/mL; in series [5], 1400 µg/mL. Besides, the IOP in series [7] came out at 1.7 mmHg. The molecule also showed a Partition coefficient in series [3] of 1.1. For the same molecule, the concentration for half-maximal inhibition (IC50) in series [4] was 77 nM.

Consider `Cc1cn(-c2cccc(OCCOS(N)(=O)=O)c2)cn1.Cl`, for which the results for the pKa in series [1] and in series [6] were 6.34 and 8.96, respectively. In addition, the values for the solubility in series [2] and in series [5] were 4900 µg/mL and 220 µg/mL, respectively. Also, the Partition coefficient in series [3] was determined as 4.6. The molecule further displayed an IC50 in series [4] of 210 nM.

Regarding `Cl.NS(=O)(=O)OCCOc1cccc(-n2ccnc2)c1`, the pKa is 5.71 in series [1] and 8.91 in series [6]. Besides, the figures for the solubility in series [2] and in series [5] were 1500 µg/mL and 250 µg/mL, respectively. The IOP in series [7] turned out to be 2.3 mmHg. Besides, the Partition coefficient in series [3] was determined as 2.2. Moreover, the concentration for half-maximal inhibition (IC50) in series [4] was found to be 69 nM.
